Results from ChEMBL document CHEMBL1143123, “Novel analogs of D-e-MAPP and B13. Part 2: signature effects on bioactive sphingolipids” (2008).
Calls of active or inactive are those of the source. The rule behind the calls is not given here.

Columns and labels:
[1] = tested on: MCF7; test: Decrease in endogenous sphingosine level in human MCF7 cells at 50 uM after 24 hrs; set-up: scale not given: the % may be the effect or the level left
[2] = tested on: MCF7; test: Increase in endogenous ceramide level in human MCF7 cells at 50 uM after 24 hrs; assay type: functional
Outline: (§1)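 MCF7 cells grown in RPMI 1640 with 10% FCS at 37 °C in 5% CO2. Seeded near 50% density and treated 24 h later with compound in ethanol (0.1% final); controls got ethanol alone. Cells washed in cold PBS and extracted. Cer species, Sph and S1P measured by HPLC-MS/MS (C8 column, positive-ion MRM) against internal standards and calibration curves. Results given as pmol/nmol phospholipid phosphate, relative to ethanol controls.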

[3] = tested on: MCF7; test: Increase in endogenous C24-ceramide level in human MCF7 cells at 10 uM after 1 to 2.5 hrs; assay type: functional, cell-based
Outline: (§2)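 MCF7 cells grown in RPMI 1640 with 10% FCS at 37 °C, 5% CO2. Seeded at ~50% density (1×10^6 cells), treated 24 h later with compounds in ethanol (0.1% final); controls got ethanol only. Cells washed in cold PBS and lipids extracted. Cer species and Sph quantified by HPLC-MS/MS (MRM, positive ion) against internal standards and calibration curves. Values given as pmol/nmol phospholipid and compared with ethanol controls.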

[4] = tested on: MCF7; test: Decrease in endogenous sphingosine level in human MCF7 cells upto 10 uM after 48 hrs; assay type: functional; set-up: scale not given: the % may be the effect or the level left
Outline: as §2

[5] = tested on: MCF7; test: Growth inhibition of human MCF7 cells after 48 hrs; assay type: functional, cell-based
[6] = tested on: MCF7; test: Increase in endogenous C16-ceramide level in human MCF7 cells at 50 uM after 24 hrs; assay type: functional
Outline: as §2

[7] = tested on: MCF7; test: Increase in endogenous sphingosine level in human MCF7 cells at 10 uM after 24 hrs; assay type: functional
Outline: as §1

[8] = tested on: MCF7; test: Increase in endogenous C24:1-ceramide level in human MCF7 cells at 10 uM after 1 to 2.5 hrs; assay type: functional, cell-based
Outline: as §1

[9] = tested on: MCF7; test: Increase in endogenous sphingosine level in human MCF7 cells upto 10 uM after 24 hrs; assay type: functional, cell-based
Outline: as §1

[10] = tested on: MCF7; test: Increase in endogenous sphingosine level in human MCF7 cells at 10 uM after 1 to 2.5 hrs; assay type: functional, cell-based
Outline: as §1

[11] = tested on: MCF7; test: Increase in endogenous C18-ceramide level in human MCF7 cells at 10 uM after 2.5 hrs; assay type: functional
Outline: as §2

[12] = tested on: MCF7; test: Increase in endogenous ceramide level in human MCF7 cells at 1 uM after 24 hrs; assay type: functional
Outline: as §1

[13] = tested on: MCF7; test: Increase in endogenous C16-ceramide level in human MCF7 cells at 1 uM after 24 hrs; assay type: functional, cell-based
Outline: as §2

[14] = tested on: MCF7; test: Decrease in endogenous sphingosine level in human MCF7 cells at 1 uM after 24 hrs; assay type: functional; set-up: scale not given: the % may be the effect or the level left
Outline: as §2

[15] = tested on: MCF7; test: Increase in endogenous C18-ceramide level in human MCF7 cells at 1 uM after 24 hrs; assay type: functional, cell-based
Outline: as §2

[16] = tested on: MCF7; test: Increase in endogenous C16-ceramide level in human MCF7 cells at 10 uM after 5 mins; assay type: functional, cell-based
Outline: as §2

[17] = tested on: MCF7; test: Inhibition of endogenous sphingosine level in human MCF7 cells at 10 uM after 2.5 hrs; assay type: functional, cell-based
Outline: as §1

[18] = tested on: MCF7; test: Increase in endogenous C14-ceramide level in human MCF7 cells at 10 uM after 2.5 hrs; assay type: functional
Outline: as §2

[19] = tested on: MCF7; test: Increase in endogenous C24:1-ceramide level in human MCF7 cells at 10 uM after 5 mins; assay type: functional, cell-based
Outline: as §1

[20] = tested on: MCF7; test: Increase in endogenous C16-ceramide level in human MCF7 cells at 10 uM after 2.5 hrs; assay type: functional
Outline: as §2

[21] = tested on: MCF7; test: Decrease in endogenous sphingosine level in human MCF7 cells at 10 uM within 5 mins; assay type: functional; set-up: scale not given: the % may be the effect or the level left
Outline: as §2

[22] = tested on: MCF7; test: Increase in endogenous C14-ceramide level in human MCF7 cells at 1 uM after 24 hrs; assay type: functional, cell-based
Outline: as §2

[23] = tested on: MCF7; test: Increase in endogenous C24-ceramide level in human MCF7 cells at 10 uM after 5 mins; assay type: functional, cell-based
Outline: as §2

[24] = tested on: MCF7; test: Increase in endogenous C14-ceramide level in human MCF7 cells at 10 uM after 5 mins; assay type: functional, cell-based
Outline: as §2

[25] = tested on: MCF7; test: Inhibition of acid ceramidase in human MCF7 cells assessed as enzyme degradation at 10 uM after 5 hrs; assay type: cell-based
[26] = tested on: MCF7; test: Increase in endogenous C18-ceramide level in human MCF7 cells at 10 uM after 5 mins; assay type: functional, cell-based
Outline: as §2

[27] = tested on: MCF7; test: Decrease in endogenous C24-ceramide level in human MCF7 cells at 10 uM after 18 hrs; assay type: functional, cell-based
Outline: as §2

[28] = tested on: MCF7; test: Decrease in endogenous sphingosine level in human MCF7 cells at 10 uM upto 2.5 hrs; assay type: functional, cell-based
Outline: as §2

[29] = tested on: MCF7; test: Decrease in endogenous sphingosine level in human MCF7 cells at 5 uM after 24 hrs; set-up: scale not given: the % may be the effect or the level left
[30] = tested on: MCF7; test: Increase in endogenous sphingosine level in human MCF7 cells at 10 uM within 30 mins; assay type: functional
Outline: as §1

[31] = tested on: MCF7; test: Decrease in endogenous C24:1-ceramide level in human MCF7 cells at 10 uM upto 2.5 hrs; assay type: functional, cell-based
Outline: as §2

[32] = tested on: MCF7; test: Increase in endogenous C24:1-ceramide level in human MCF7 cells at 10 uM within 30 mins; assay type: functional, cell-based
Outline: as §1

[33] = tested on: MCF7; test: Decrease in endogenous ceramide level in human MCF7 cells at 10 uM after 24 hrs; assay type: functional; set-up: scale not given: the % may be the effect or the level left
Outline: as §2

[34] = tested on: MCF7; test: Increase in endogenous C24:1-ceramide level in human MCF7 cells at >30 uM after 24 hrs; assay type: functional, cell-based
Outline: as §1

[35] = tested on: MCF7; test: Increase in endogenous C24-ceramide level in human MCF7 cells at 10 uM upto 2.5 hrs; assay type: functional, cell-based
Outline: as §2

[36] = tested on: MCF7; test: Decrease in endogenous sphingosine level in human MCF7 cells at 20 uM after 24 hrs; assay type: functional, cell-based
Outline: as §2

[37] = tested on: MCF7; test: Increase in endogenous C16-ceramide level in human MCF7 cells at 10 uM within 30 mins; assay type: functional, cell-based
Outline: as §2

[38] = tested on: MCF7; test: Increase in endogenous C16-ceramide level in human MCF7 cells at >25 uM after 24 hrs; assay type: functional, cell-based
Outline: as §2

[39] = tested on: MCF7; test: Decrease in endogenous C24:1-ceramide level in human MCF7 cells upto 20 uM after 24 hrs; assay type: functional; set-up: scale not given: the % may be the effect or the level left
Outline: as §2

[40] = tested on: MCF7; test: Decrease in endogenous C16-ceramide level in human MCF7 cells at 10 uM after 18 hrs; assay type: functional, cell-based
Outline: as §2

[41] = tested on: MCF7; test: Increase in endogenous C24-ceramide level in human MCF7 cells at 10 uM within 30 mins; assay type: functional, cell-based
Outline: as §1

[42] = tested on: MCF7; test: Decrease in endogenous C24-ceramide level in human MCF7 cells upto 20 uM after 24 hrs; assay type: functional; set-up: scale not given: the % may be the effect or the level left
Outline: as §2

[43] = tested on: MCF7; test: Decrease in endogenous sphingosine level in human MCF7 cells at 50 uM after 24 hrs; assay type: functional; set-up: scale not given: the % may be the effect or the level left
Outline: as §2

[44] = tested on: MCF7; test: Increase in endogenous C24:1-ceramide level in human MCF7 cells after 24 hrs; assay type: functional
Outline: as §1

[45] = tested on: MCF7; test: Increase in endogenous C24:1-ceramide level in human MCF7 cells at 10 uM upto 0.5 hrs; assay type: functional, cell-based
Outline: as §1

[46] = tested on: MCF7; test: Increase in endogenous C24-ceramide level in human MCF7 cells after 24 hrs; assay type: functional
Outline: as §2

[47] = tested on: MCF7; test: Increase in endogenous C24-ceramide level in human MCF7 cells at 10 uM upto 0.5 hrs; assay type: functional, cell-based
Outline: as §2

[48] = tested on: MCF7; test: Increase in endogenous C14-ceramide level in human MCF7 cells after 24 hrs; assay type: functional
Outline: as §2

[49] = tested on: MCF7; test: Increase in endogenous C16-ceramide level in human MCF7 cells after 24 hrs; assay type: functional
Outline: as §2

[50] = tested on: MCF7; test: Increase in endogenous C16-ceramide level in human MCF7 cells upto 24 hrs; assay type: functional
Outline: as §2

[51] = tested on: MCF7; test: Increase in endogenous C24-ceramide level in human MCF7 cells upto 24 hrs; assay type: functional
Outline: as §1

[52] = tested on: MCF7; test: Increase in endogenous C14-ceramide level in human MCF7 cells at 10 uM upto 24 hrs; assay type: functional
Outline: as §2

[53] = tested on: MCF7; test: Decrease in endogenous sphingosine level in human MCF7 cells at 10 uM upto 0.5 hrs; assay type: functional, cell-based
Outline: as §2

[54] = tested on: MCF7; test: Increase in endogenous C16-ceramide level in human MCF7 cells at 10 uM upto 0.5 hrs; assay type: functional, cell-based
Outline: as §2

[55] = tested on: MCF7; test: Increase in endogenous C24:1-ceramide level in human MCF7 cells upto 24 hrs; assay type: functional
Outline: as §1

[56] = tested on: MCF7; test: Increase in endogenous sphingosine-1-phosphate level in human MCF7 cells after 5 to 10 hrs; assay type: functional, cell-based
Outline: as §1

[57] = tested on: MCF7; test: Increase in endogenous sphingosine level in human MCF7 cells after 24 hrs; assay type: functional
Outline: as §1

CCCCCCCCCCCCNC(=O)N[C@H](C)[C@@H](O)c1ccccc1
Activity [1]: 25%
Activity [2]: 180%
Activity [3]: Active
Activity [4]: 25%
Activity [5]: Active
Activity [6]: Active
Activity [7]: 140%
Activity [8]: Active
Activity [9]: Active
Activity [10]: Active

CCCCCCCCCCCCCCN[C@H](C)[C@@H](O)c1ccccc1.Cl
Activity [11]: 260%
Activity [12]: 180%
Activity [13]: Active
Activity [14]: 80%
Activity [15]: Active
Activity [16]: Active
Activity [17]: Active
Activity [18]: 430%
Activity [19]: inactive
Activity [20]: 330%
Activity [21]: 25%
Activity [22]: Active
Activity [23]: inactive
Activity [24]: Active
Activity [25]: Active
Activity [26]: Active

CCCCCCCCCCCCNC(=O)N[C@H](CO)[C@H](O)c1ccc([N+](=O)[O-])cc1
Activity [27]: Active
Activity [2]: 170%
Activity [28]: Active
Activity [29]: 80%
Activity [30]: Active
Activity [31]: Active
Activity [32]: Active
Activity [33]: 90%
Activity [34]: Active
Activity [35]: Active
Activity [36]: Active
Activity [5]: Active
Activity [37]: Active
Activity [38]: Active
Activity [39]: 80%
Activity [40]: Active
Activity [41]: Active
Activity [42]: 80%
Activity [43]: 45%

O=C(CCCCCCCCCCCCCCC[n+]1ccccc1)N[C@H](CO)[C@H](O)c1ccc([N+](=O)[O-])cc1.[Br-]
Activity [44]: 270%
Activity [45]: Active
Activity [46]: 140%
Activity [47]: Active
Activity [48]: 800%
Activity [49]: 800%
Activity [50]: 820%
Activity [51]: 130%
Activity [52]: 760%
Activity [53]: Active
Activity [54]: Active
Activity [55]: 260%
Activity [56]: Active
Activity [57]: 350%
